Values after ≈ are worked out from the molar mass of the structure shown. Active and inactive are the calls of the source. The rule behind the calls is not given here. Starred links: 1 amine or outer side, 2 acyl side, 3 side chain; linkers in the order of their positions; H or OH if unused. Positions of bridges follow the written chain, without caps; N, C: chain ends. Non-standard residues stand in square brackets, D forms with d. Residues, ends and D or L forms follow the SMILES beside them. Groups on a side chain read outwards from the residue. *: point of attachment. Orn(4R-OH,5R-OH) = O=C([C@H](C[C@@H](O)[C@@H](O)N[*:3])N[*:1])[*:2]; hTyr(3S-OH,4S-OH) = N[C@H](C(=O)O)[C@H](O)[C@@H](O)c1ccc(O)cc1; Pro(3S-OH,4S-Me) = C[C@H]1CN[C@H](C(=O)O)[C@H]1O; εLys = N[C@@H](CCCCN[*:1])C(=O)[*:2]; Palmitoyl = CCCCCCCCCCCCCCCC(=O)*; Hyp = O=C(O)[C@@H]1C[C@@H](O)CN1; ClZ = O=C(OCc1ccccc1Cl)*
Key:
Staphylococcus aureus [1] = test: Antibacterial activity against Staphylococcus aureus ATCC 25923 after 18 to 24 hrs by serial broth microdilution susceptibility test; format: functional
Summary of the method: (§1)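 MIC determined by serial microdilution in microplates. Candida inocula were prepared in L-glutamine-deficient RPMI-1640 medium.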

Pseudomonas aeruginosa = test: Antibacterial activity against Pseudomonas aeruginosa ATCC 27853 after 18 to 24 hrs by serial broth microdilution susceptibility test; format: functional; summary of the method: as §1
Escherichia coli [2] = test: Antibacterial activity against Escherichia coli ATCC 25922 after 18 to 24 hrs by serial broth microdilution susceptibility test; format: functional; summary of the method: as §1
Staphylococcus aureus [3] = test: Antibacterial activity against Staphylococcus aureus ATCC 43300 after 18 to 24 hrs by serial broth microdilution susceptibility test; format: functional; summary of the method: as §1
[4] = system: Klebsiella pneumoniae subsp. pneumoniae; test: Antibacterial activity against Klebsiella pneumoniae subsp. pneumoniae ATCC 13882 after 18 to 24 hrs by serial broth microdilution susceptibility test; format: functional; summary of the method: as §1
[5] = system: Bordetella bronchiseptica; test: Antibacterial activity against Bordetella bronchiseptica ATCC 4617 after 18 to 24 hrs by serial broth microdilution susceptibility test; format: functional; summary of the method: as §1
Acinetobacter baumannii = test: Antibacterial activity against Acinetobacter baumannii ATCC 19606 after 18 to 24 hrs by serial broth microdilution susceptibility test; format: functional; conditions: ATCC 19606 = CIP 70.34 = JCM 6841; summary of the method: as §1
Escherichia coli [6] = test: Antibacterial activity against Escherichia coli ATCC BAA-198 after 18 to 24 hrs by serial broth microdilution susceptibility test; format: functional; summary of the method: as §1
Candida albicans [7] = test: Antifungal activity against Candida albicans ATCC 90028 after 24 to 48 hrs by serial broth microdilution susceptibility test; format: functional; summary of the method: as §1
Candida parapsilosis = test: Antifungal activity against Candida parapsilosis ATCC 22019 after 24 to 48 hrs by serial broth microdilution susceptibility test; format: functional; conditions: Lodderomyces parapsilosis; summary of the method: as §1
Pichia kudriavzevii = test: Antifungal activity against Candida krusei ATCC 6258 after 24 to 48 hrs by serial broth microdilution susceptibility test; format: functional; summary of the method: as §1
[8] = Toxicity in human erythrocytes assessed as hemolysis at 50 uM after 30 mins by spectrophotometry; format: cell-based, Erythrocyte; conditions: read-out: Activity
Summary of the method: (§2)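 Human erythrocytes suspended in PBS were exposed to lipopeptides at 0.001–0.4 mmol/l and hemolysis was measured.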

[9] = Toxicity in human erythrocytes assessed as hemolysis at 100 uM after 30 mins by spectrophotometry; format: cell-based, Erythrocyte; conditions: read-out: Activity; summary of the method: as §2
[10] = (§3) Inhibition of beta (1,3) glucan synthase in Candida albicans cell membrane using UDP-Glc as substrate assessed as aniline blue-glucan complex formation by microtiter-based fluorescence method
Summary of the method: (§4)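 β(1,3)-glucan synthase in the membrane fraction of C. albicans was assayed by a microtiter-based fluorescence method across a concentration range. Values are means of three independent experiments (SD); IC50 was determined.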

[11] = Toxicity in human erythrocytes assessed as hemolysis at 300 uM after 30 mins by spectrophotometry; format: cell-based, Erythrocyte; conditions: read-out: Activity; summary of the method: as §2
[12] = Toxicity in human erythrocytes assessed as hemolysis at above MIC after 30 mins by spectrophotometry; format: cell-based; conditions: erythrocyte, 0.5 h; summary of the method: as §2
[13] = Toxicity in human erythrocytes suspended in L-glutamine deficient RPMI-1640 assessed as hemolysis after 30 mins by spectrophotometry relative to human erythrocytes suspended in PBS buffer; format: cell-based; conditions: erythrocyte, 0.5 h
Summary of the method: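 Hemolysis was measured for human erythrocytes resuspended in L-glutamine-deficient RPMI-1640 (the Candida MIC medium) and compared with erythrocytes suspended in PBS.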

Candida albicans [14] = test: Antifungal activity against Candida albicans ATCC 10231 assessed as alteration in cell envelope at 4 uM after 2 hrs by scanning electron microscopy; format: functional, organism-based
Candida albicans [15] = test: Antifungal activity against Candida albicans ATCC 10231 assessed as leakage of intracellular contents at 4 uM after 2 hrs by scanning electron microscopy; format: functional, organism-based
Candida albicans [16] = test: Antifungal activity against Candida albicans ATCC 10231 assessed as massive destruction of cell surface at 64 uM after 2 hrs by scanning electron microscopy; format: functional, organism-based
Candida albicans [17] = test: Antifungal activity against Candida albicans ATCC 10231 assessed as morphological changes at < 60 uM after 6 hrs by calcofluor white and aniline blue staining-based fluorescence microscopy; format: functional, organism-based
Summary of the method: (§5)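 C. albicans ATCC 10231 yeast cells were incubated with compound for 6 h, at up to 2×MIC. Chitin was stained with Calcofluor White and glucan with Aniline Blue, then cells were examined by fluorescence microscopy against untreated controls.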

Candida albicans [18] = test: Antifungal activity against Candida albicans ATCC 10231 assessed as pseudohyphae formation at 120 uM after 6 hrs by calcofluor white and aniline blue staining-based fluorescence microscopy; format: functional, organism-based; summary of the method: as §5
Candida albicans [19] = test: as §3; summary of the method: as §4
Candida albicans [20] = test: Inhibition of beta (1,3) glucan synthase in Candida albicans cell membrane using UDP-Glc as substrate assessed as aniline blue-glucan complex formation at 187 uM by microtiter-based fluorescence method; summary of the method: as §4
Candida albicans [21] = test: Antifungal activity against Candida albicans ATCC 10231 assessed as increase in intracellular potassium release after 30 mins; format: functional, organism-based; conditions: for EC50: Candida albicans, ATCC 10231, 0.5 h
Summary of the method: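 Efflux of K+ from C. albicans cells was monitored continuously with a potassium-selective electrode. Release was expressed relative to a positive control, and EK50 was taken as the concentration releasing 50% of intracellular potassium.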

Candida albicans [22] = test: Antifungal activity against Candida albicans ATCC 10231 assessed as morphological changes at < 7 uM after 6 hrs by calcofluor white and aniline blue staining-based fluorescence microscopy; format: functional, organism-based; summary of the method: as §5
Candida albicans [23] = test: Antifungal activity against Candida albicans ATCC 10231 assessed as pseudohyphae formation at 14 uM after 6 hrs by calcofluor white and aniline blue staining-based fluorescence microscopy; format: functional, organism-based; summary of the method: as §5
Candida albicans [24] = test: Antifungal activity against Candida albicans ATCC 10231 assessed as loss of integrity at 10 uM after 2 hrs by scanning electron microscopy; format: functional, organism-based

| MIC (Staphylococcus aureus [1]) [µM] | MIC (Pseudomonas aeruginosa) [µM] | MIC (Escherichia coli [2]) [µM] | MIC (Staphylococcus aureus [3]) [µM] | MIC [4] [µM] | MIC [5] [µM] | MIC (Acinetobacter baumannii) [µM] | MIC (Escherichia coli [6]) [µM] | MIC (Candida albicans [7]) [µM] | MIC (Candida parapsilosis) [µM] | MIC (Pichia kudriavzevii) [µM] | SMILES | hemolysis at 0.5 h, 100 µM [9] [%] | IC50 [10] [µM] | further results |
| --- | --- | --- | --- | --- | --- | --- | --- | --- | --- | --- | --- | --- | --- | --- |
| 33 (≈ 29.2 µg/mL) | 67 (≈ 59.4 µg/mL) | 33 (≈ 29.2 µg/mL) | 17 (≈ 15.1 µg/mL) | 34 (≈ 30.1 µg/mL) | 8 (≈ 7.09 µg/mL) | 67 (≈ 59.4 µg/mL) | 16 (≈ 14.2 µg/mL) | 33 (≈ 29.2 µg/mL) | 33 (≈ 29.2 µg/mL) | 33 (≈ 29.2 µg/mL) | NC(=O)[C@H](Cc1ccccc1)NC(=O)[C@H](CCCCNC(=O)[C@@H](N)CCCCNC(=O)OCc1ccccc1Cl)NC(=O)[C@@H](N)CCCCNC(=O)OCc1ccccc1Cl (H-Lys(ClZ)-Lys([εLys-ClZ])-Phe-NH2) | – | – | – |
| 30 (≈ 29.9 µg/mL) | 120 (≈ 120 µg/mL) | 8 (≈ 7.98 µg/mL) | 8 (≈ 7.98 µg/mL) | 119 (≈ 119 µg/mL) | 7 (≈ 6.99 µg/mL) | 60 (≈ 59.9 µg/mL) | 8 (≈ 7.98 µg/mL) | 60 (≈ 59.9 µg/mL) | 15 (≈ 15 µg/mL) | 15 (≈ 15 µg/mL) | CCCCCCCCNC(=O)[C@H](Cc1ccccc1)NC(=O)[C@H](CCCCNC(=O)[C@@H](N)CCCCNC(=O)OCc1ccccc1Cl)NC(=O)[C@@H](N)CCCCNC(=O)OCc1ccccc1Cl | 1 | – | hemolysis at 0.5 h, 300 µM [11]: 10%; Activity (Candida albicans [17]): inactive; Activity (Candida albicans [18]): Active; inhibition (Candida albicans [19]): Dose-dependent effect; inhibition (Candida albicans [20]): 43%; Activity (Candida albicans [21]): Dose-dependent effect; EC50 (Candida albicans [21]): 17 µM |
| 28 | 114 | 56 | 28 | 114 | 14 | 114 | 64 | 7 | 7 | 7 | CCCCCCCCCCCCNC(=O)[C@H](Cc1ccccc1)NC(=O)[C@H](CCCCNC(=O)[C@@H](N)CCCCNC(=O)OCc1ccccc1Cl)NC(=O)[C@@H](N)CCCCNC(=O)OCc1ccccc1Cl.Cl.Cl | 10 | 51 | Activity [13]: Toxic; Activity (Candida albicans [22]): inactive; Activity (Candida albicans [23]): Active; Activity (Candida albicans [14]): Active; Activity (Candida albicans [15]): Active; Activity (Candida albicans [24]): Active; inhibition (Candida albicans [19]): Dose-dependent effect; Activity (Candida albicans [21]): Dose-dependent effect; EC50 (Candida albicans [21]): 13 µM |

The remaining lines, values behind:

| SMILES | MIC (Staphylococcus aureus [1]) [µM] | MIC (Pseudomonas aeruginosa) [µM] | MIC (Escherichia coli [2]) [µM] | MIC (Staphylococcus aureus [3]) [µM] | MIC [4] [µM] | MIC [5] [µM] | MIC (Acinetobacter baumannii) [µM] | MIC (Escherichia coli [6]) [µM] | MIC (Candida albicans [7]) [µM] | MIC (Candida parapsilosis) [µM] | MIC (Pichia kudriavzevii) [µM] | hemolysis at 0.5 h, 100 µM [9] [%] | IC50 [10] [µM] | further results |
| --- | --- | --- | --- | --- | --- | --- | --- | --- | --- | --- | --- | --- | --- | --- |
| CCCCCCCCCCCCNC(=O)[C@H](Cc1ccccc1)NC(=O)[C@H](CCCCNC(=O)[C@H](CCCCN)NC(=O)OCc1ccccc1Cl)NC(=O)[C@H](CCCCN)NC(=O)OCc1ccccc1Cl | 32 (≈ 33.7 µg/mL) | 64 (≈ 67.5 µg/mL) | 32 (≈ 33.7 µg/mL) | 16 (≈ 16.9 µg/mL) | > 256 | 8 (≈ 8.43 µg/mL) | > 256 | 32 (≈ 33.7 µg/mL) | 8 (≈ 8.43 µg/mL) | 8 (≈ 8.43 µg/mL) | 8 (≈ 8.43 µg/mL) | 13 | 50 | hemolysis at 0.5 h, 50 µM [8]: 10% |
| CCCCCCCCNC(=O)[C@H](Cc1ccccc1)NC(=O)[C@H](CCCCNC(=O)[C@@H](N)CCCCN)NC(=O)[C@@H](N)CCCCN | 128 (≈ 84.6 µg/mL) | > 256 | > 256 | 128 (≈ 84.6 µg/mL) | > 256 | 32 (≈ 21.2 µg/mL) | > 256 | > 256 | 256 (≈ 169 µg/mL) | 64 (≈ 42.3 µg/mL) | 128 (≈ 84.6 µg/mL) | – | – | hemolysis at 0.5 h, 300 µM [11]: 10% |
| CCCCCCCCCCCCNC(=O)[C@H](Cc1ccccc1)NC(=O)[C@H](CCCCNC(=O)[C@H](CCCCN)NC(=O)OCc1ccccc1)NC(=O)[C@H](CCCCN)NC(=O)OCc1ccccc1.Cl.Cl | 15 | 64 | 30 | 8 | 121 | 7 | 121 | 8 | 8 | 8 | 8 | – | 50 | Activity [12]: Toxic; Activity [13]: Non-toxic; Activity (Candida albicans [14]): Active; Activity (Candida albicans [15]): Active; Activity (Candida albicans [16]): Active |
| CCCCCCCCCCCCCCCC(=O)N[C@H]1C[C@@H](O)[C@@H](O)NC(=O)[C@@H]2[C@@H](O)[C@@H](C)CN2C(=O)[C@H]([C@@H](C)O)NC(=O)[C@H]([C@H](O)[C@@H](O)c2ccc(O)cc2)NC(=O)[C@@H]2C[C@@H](O)CN2C(=O)[C@H]([C@@H](C)O)NC1=O [ACULEACIN A] (Palmitoyl-[Orn(4R-OH,5R-OH)]T[Hyp][hTyr(3S-OH,4S-OH)]T[Pro(3S-OH,4S-Me)]; lactam 1-C) | – | – | – | – | – | – | – | – | 0.5 (≈ 0.518 µg/mL) | – | – | – | 12 | – |
